Test [1] has as its target Vitamin D3 receptor (Homo sapiens) (UniProt P11473). Kind of test: Activity at human VDR assessed as transcriptional activation in COS cells after 24 hrs by luciferase reporter gene assay relative to 1-alpha,25-(OH)2D3. A general note: A reporter such as luciferase makes a cellular process visible.
In test [2] the target is T1, Vitamin D3 receptor (Rattus norvegicus) (UniProt P13053).
T1 sequence (whole entry): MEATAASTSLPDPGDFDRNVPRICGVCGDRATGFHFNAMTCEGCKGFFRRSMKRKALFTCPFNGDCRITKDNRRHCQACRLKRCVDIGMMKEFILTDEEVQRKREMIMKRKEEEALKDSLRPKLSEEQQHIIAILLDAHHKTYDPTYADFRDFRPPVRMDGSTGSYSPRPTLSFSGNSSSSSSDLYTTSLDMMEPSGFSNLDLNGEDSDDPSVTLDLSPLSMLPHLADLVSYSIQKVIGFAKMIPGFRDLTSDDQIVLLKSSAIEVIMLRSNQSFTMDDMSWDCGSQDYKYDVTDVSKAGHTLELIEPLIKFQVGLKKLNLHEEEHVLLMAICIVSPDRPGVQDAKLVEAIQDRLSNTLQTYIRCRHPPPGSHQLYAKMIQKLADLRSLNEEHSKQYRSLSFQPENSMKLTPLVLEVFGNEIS
The test can be described thus: Displacement of [3H]1-alpha,25-(OH)2D3 from rat recombinant VDR ligand-binding domain relative to 1-alpha,25-(OH)2D3. A digest of the protocol: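 His-tagged rat VDR LBD (aa 115–423) was expressed in E. coli and the sonicated lysate diluted ~1000-fold in 50 mM Tris pH 7.5 (100 mM KCl, 5 mM DTT, 0.5% CHAPS, 100 µg/ml BSA). It was incubated with [3H]-1α,25-(OH)2D3 (~5000 dpm) at 4 °C for 18 h. Free ligand was removed with dextran-coated charcoal (30 min, 4 °C) and centrifugation, and the supernatant counted. At least two runs, in duplicate.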
In general terms: Loss of bound radioactivity is the signal in a displacement assay; it reports binding, not function.

Test [3] concerns Osteoclast. The test can be described thus: Increase in osteoclast formation in mouse primary osteoclast cocultured cells. Type of test: functional, cell-based. An outline of the steps:
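Tibial marrow cells (1.5×10^5/well) from 5–8-wk male ddY mice were cocultured with primary calvarial cells (3×10^3/well) from newborn ddY mice. Culture was 7 days in α-MEM with 10% FBS and compound at 10^-8 to 10^-12 M, with medium renewed on day 3. Cells were formaldehyde-fixed and TRAP-stained, and TRAP-positive cells with ≥3 nuclei counted microscopically as osteoclasts.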

Consider `CCC(O)(CC)CCCS[C@@H](C)C1=CCC2/C(=C/C=C3C[C@@H](O)C[C@H](O)C3)CCC[C@]12C` (stereo not given in full), for which the Activity was 2000% in test [1], 100% in test [2] and “Dose-dependent effect” in test [3].
As for `CCC(O)(CC)CCCCS[C@@H](C)C1=CCC2/C(=C/C=C3C[C@@H](O)C[C@H](O)C3)CCC[C@]12C` (stereo not given in full), the Activity in test [1] came out at 1%.
Consider `CCC(O)(CC)CCCS[C@H](C)C1=CCC2/C(=C/C=C3C[C@@H](O)C[C@H](O)C3)CCC[C@]12C` (stereo not given in full), for which the Activity was 20% in test [1], 8% in test [2] and “Dose-dependent effect” in test [3].
For `CCC(O)(CC)CCS[C@H](C)C1=CCC2/C(=C/C=C3C[C@@H](O)C[C@H](O)C3)CCC[C@]12C` (stereo not given in full), in that order: 27%, 4% and “Dose-dependent effect”.
Turning to `CCC(O)(CC)CCCCCS[C@@H](C)C1=CCC2/C(=C/C=C3C[C@@H](O)C[C@H](O)C3)CCC[C@]12C` (stereo not given in full), in test [1], the Activity worked out at 2%.
Turning to `CCC(O)(CC)CS[C@@H](C)C1=CCC2/C(=C/C=C3C[C@@H](O)C[C@H](O)C3)CCC[C@]12C` (stereo not given in full), the Activity in test [1] was 104%; in test [2], 60%; in test [3], “Dose-dependent effect”.
For `CCC(O)(CC)CS[C@H](C)C1=CCC2/C(=C/C=C3C[C@@H](O)C[C@H](O)C3)CCC[C@]12C` (stereo not given in full), in that order: 9%, 6% and “Dose-dependent effect”.
On the same counts, the results for `CCC(O)(CC)CCS[C@@H](C)C1=CCC2/C(=C/C=C3C[C@@H](O)C[C@H](O)C3)CCC[C@]12C` (stereo not given in full) are 2000%, 100% and “Dose-dependent effect”.

(Values after ChEMBL document CHEMBL1143124, “Synthesis and structure-activity relationships of 16-ene-22-thia-1alpha,25-dihydroxy-26,27-dimethyl-19-norvitamin D3 analogs having side chains of different sizes” (Bioorg Med Chem, 2008).)
